Measured values as given in paper PMC2849726 (Journal of medicinal chemistry, 2010).
Values after ≈ are worked out from the molar mass of the structure shown. “Also recorded” adds a separate entry of the source.

Assays:
[1] = test system: SK-BR-3 (estrogen receptor negative, HER2 over-expressing luminal-like breast cancer); test: Cell growth inhibition assay; type: cell-based, human
Procedure, shortened: (§1)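 Cells were grown in RPMI-1640 with 10% FBS and antibiotics at 37 °C in 5% CO2. Freshly trypsinized cells were seeded and test compound added from DMSO-diluted stock, then incubated 72 h after attachment. Cells were fixed with 10% TCA and stained 10 min with 0.4% SRB in 1% HOAc. Bound dye was dissolved in 10 mM trizma base and A515 read. ED50 is the concentration giving 50% reduction in net protein increase versus control, averaged over at least three independent determinations.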

[2] = test system: ZR-75-1 (estrogen receptor positive, HER2 over-expressing luminal-like breast cancer); test: Cell growth inhibition assay; type: cell-based, human; conditions: for IC50: Homo sapiens, ZR-75-1, read-out: IC50 against the ZR-75-1 cell lines
Procedure, shortened: as §1

[3] = test system: MCF-7 (estrogen receptor positive luminal-like breast cancer); test: Cell growth inhibition assay; type: cell-based, human
Procedure, shortened: as §1

ZR-75-1 xenograft = test: Antitumor activity in vivo, ZR-75-1 xenograft; parameters: species or system SCID mice; conditions: 10 mg/kg i.p. qod to end
Procedure, shortened: (§2)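 Human tumour cells were grown in RPMI 1640 with 10% heat-inactivated FBS, 2 mM glutamine and antibiotics, harvested in log phase and resuspended in PBS at 5 × 10^7 cells/mL. 1 × 10^7 cells were given s.c. in the right flank. Test compound was dosed i.p. at 10 mg/kg qod to end in 4% benzyl alcohol/6% cremophor/90% D5W. Controls were vehicle i.p. qod and paclitaxel 20 mg/kg i.p. q4d × 5. Caliper tumour volume = w²×l/2. %TGD was calculated from mean time to endpoint, with logrank P ≤ 0.05. At least five animals per group.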

PC-3 xenograft = test: Antitumor activity in vivo, PC-3 xenograft; parameters: species or system SCID mice; conditions: 10 mg/kg i.p. qod to end
Procedure, shortened: as §2

MDA-MB-231 xenograft = test: Antitumor activity in vivo, MDA-MB-231 xenograft; parameters: species or system SCID mice; conditions: 10 mg/kg i.p. qod to end
Procedure, shortened: as §2

CK2α1 = CK2α1 (Homo sapiens, UniProt P68400); test: Kinases inhibition assay, CK2α1; type: biochemical; conditions: preliminary, Table 3 in supporting information
Sequence of CK2α1 (P68400 whole entry): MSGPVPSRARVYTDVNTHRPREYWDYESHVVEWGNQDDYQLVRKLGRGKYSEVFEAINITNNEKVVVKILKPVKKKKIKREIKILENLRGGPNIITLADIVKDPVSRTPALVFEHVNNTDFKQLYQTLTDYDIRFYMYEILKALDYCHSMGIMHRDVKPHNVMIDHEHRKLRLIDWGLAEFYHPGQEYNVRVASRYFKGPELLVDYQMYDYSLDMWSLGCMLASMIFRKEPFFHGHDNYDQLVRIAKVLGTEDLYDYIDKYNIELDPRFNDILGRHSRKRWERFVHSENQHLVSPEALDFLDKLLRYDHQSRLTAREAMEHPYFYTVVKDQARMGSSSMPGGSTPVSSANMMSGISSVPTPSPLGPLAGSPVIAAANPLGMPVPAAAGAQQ

ABL = ABL (Homo sapiens, UniProt P00519); test: Kinases inhibition assay, ABL; type: biochemical; conditions: preliminary, Table 3 in supporting information
Sequence of ABL (P00519 whole entry, species assumed): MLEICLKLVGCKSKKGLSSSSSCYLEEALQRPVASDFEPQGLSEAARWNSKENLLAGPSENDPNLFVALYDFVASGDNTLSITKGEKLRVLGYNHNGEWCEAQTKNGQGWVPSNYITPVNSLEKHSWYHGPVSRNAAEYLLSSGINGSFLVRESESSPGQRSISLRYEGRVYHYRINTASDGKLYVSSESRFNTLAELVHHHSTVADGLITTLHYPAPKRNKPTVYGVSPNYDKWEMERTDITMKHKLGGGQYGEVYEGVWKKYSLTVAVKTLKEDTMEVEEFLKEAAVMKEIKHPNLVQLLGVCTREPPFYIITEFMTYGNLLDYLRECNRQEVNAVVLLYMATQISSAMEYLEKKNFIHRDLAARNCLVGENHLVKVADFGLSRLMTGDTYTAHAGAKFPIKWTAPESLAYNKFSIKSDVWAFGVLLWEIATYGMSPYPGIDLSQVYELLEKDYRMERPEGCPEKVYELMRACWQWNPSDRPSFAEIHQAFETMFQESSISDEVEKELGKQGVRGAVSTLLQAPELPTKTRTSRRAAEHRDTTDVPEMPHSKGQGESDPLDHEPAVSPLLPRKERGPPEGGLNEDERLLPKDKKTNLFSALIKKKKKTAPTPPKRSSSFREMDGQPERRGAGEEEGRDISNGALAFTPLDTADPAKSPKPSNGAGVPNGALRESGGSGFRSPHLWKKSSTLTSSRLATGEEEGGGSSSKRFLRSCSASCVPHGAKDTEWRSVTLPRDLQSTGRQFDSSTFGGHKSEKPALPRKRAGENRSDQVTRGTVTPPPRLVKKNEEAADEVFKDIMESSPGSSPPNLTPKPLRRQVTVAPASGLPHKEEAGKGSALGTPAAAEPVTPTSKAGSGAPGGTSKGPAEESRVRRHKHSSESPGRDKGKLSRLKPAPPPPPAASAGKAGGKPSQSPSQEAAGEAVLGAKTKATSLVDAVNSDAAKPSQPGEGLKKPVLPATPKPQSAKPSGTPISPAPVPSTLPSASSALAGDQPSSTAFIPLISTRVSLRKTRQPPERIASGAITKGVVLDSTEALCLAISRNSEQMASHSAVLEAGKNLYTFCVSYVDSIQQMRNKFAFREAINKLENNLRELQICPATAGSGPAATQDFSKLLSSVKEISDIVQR

AKT1 = AKT1 (Homo sapiens, UniProt P31749); test: Kinases inhibition assay, AKT1; type: biochemical; conditions: preliminary, Table 3 in supporting information
Sequence of AKT1 (P31749 whole entry, species assumed): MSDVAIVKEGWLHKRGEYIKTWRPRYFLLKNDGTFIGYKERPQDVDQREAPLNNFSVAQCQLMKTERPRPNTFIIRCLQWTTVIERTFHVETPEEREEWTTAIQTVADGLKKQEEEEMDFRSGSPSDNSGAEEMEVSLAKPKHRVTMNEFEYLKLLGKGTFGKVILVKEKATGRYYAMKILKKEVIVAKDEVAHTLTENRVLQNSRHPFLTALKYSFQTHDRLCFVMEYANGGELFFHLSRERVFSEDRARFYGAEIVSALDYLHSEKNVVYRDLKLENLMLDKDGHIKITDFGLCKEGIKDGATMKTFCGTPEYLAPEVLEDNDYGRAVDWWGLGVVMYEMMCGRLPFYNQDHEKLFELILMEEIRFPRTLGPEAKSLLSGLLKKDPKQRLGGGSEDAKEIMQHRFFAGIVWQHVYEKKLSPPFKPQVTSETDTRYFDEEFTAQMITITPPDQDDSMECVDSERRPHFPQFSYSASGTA

[4] = test system: human breast cancer cell lines; test: Cell line panel; type: cell-based; conditions: total 29 cell lines, unpublished data
[5] = test system: mammary gland side branching; test: Preliminary in vivo evaluation, mammary gland side branching; conditions: BRCA1/p53 and wild-type mice, unpublished data
[6] = test system: MCF-7 (estrogen receptor positive luminal-like breast cancer); conditions: cited from earlier work
[7] = test system: SK-BR-3 (estrogen receptor negative, HER2 over-expressing luminal-like breast cancer); conditions: cited from earlier work
[8] = test system: ER+ and HER2++ breast cancer cells; conditions: more selective than TAM; cited from earlier work

Question: What does the source list for Cc1coc2c1c(=O)oc1c3cccc(C(C)Br)c3ccc21 (stereo not drawn) [Compound 24, 6-(1-Bromoethyl)-1-methyl-11H-benzo[h]furo[3,2-c]chromen-11-one]?
Answer: potency relative to 1 against SK-BR-3 [1]: two- to three-fold more potent than 1; potency relative to 1 against ZR-75-1 [2]: two- to three-fold more potent than 1

Question: Which ZR-75-1/SK-BR-3 selectivity ratio [2] does the source give for Cc1coc2c1c(=O)oc1c3cccc(C(C)C)c3ccc21 [Compound 19, 6-Isopropyl-1-methyl-11H-benzo[h]furo[3,2-c]chromen-11-one] here?
Answer: The ZR-75-1/SK-BR-3 selectivity ratio was “tenfold”.

Question: What about the IC50 [2] of the same compound?
Answer: Its IC50 is 0.3 mg/L (≈ 1.03 µM).

Question: For Cc1ccc2c(=O)oc3c4ccccc4ccc3c2c1 [Compound 58, 9-Methyl-6H-dibenzo[c,h]chromen-6-one], which “anti-breast cancer activity (in words)” value ([1]; only SK-BR-3 tested) is on record?
Answer: Its value is “inactive”.

Question: With COc1cccc2c1ccc1c3occ(C)c3c(=O)oc21 [Compound 21, 6-Methoxy-1-methyl-11H-benzo[h]furo[3,2-c]chromen-11-one] as the compound, how does the ZR-75-1/MCF-7 selectivity ratio ([2]; more active against ZR-75-1 than MCF-7) read?
Answer: The ZR-75-1/MCF-7 selectivity ratio was 23 fold.

Question: Which results are given for CCCc1cccc2c1ccc1c3occ(C)c3c(=O)oc21 [Compound 20, 1-Methyl-6-propyl-11H-benzo[h]furo[3,2-c]chromen-11-one]?
Answer: SK-BR-3/MCF-7 selectivity ratio [1]: approximately 12 fold; ZR-75-1/SK-BR-3 selectivity ratio [2]: threefold; IC50 [2]: 0.2 mg/L (≈ 0.684 µM)

Question: Which “activity against MCF-7 (in words)” value [3] does the source give for CCc1cccc2c1ccc1c3oc(C)cc3c(=O)oc21 [Compound 51, 6-Ethyl-2-methyl-11H-benzo[h]furo[3,2-c]chromen-11-one] here?
Answer: The value was “completely inactive”.

Question: With CCc1cccc2c1ccc1c3occ(C)c3c(=O)oc21 [Compound 2] as the compound, how does the “ZR-75-1 tumor xenograft growth (in words)” value (ZR-75-1 xenograft) read?
Answer: The value was “potent activity; also recorded: significant reduction in growth”.

Question: And the “effect on PC-3 xenograft (in words)” value (PC-3 xenograft)?
Answer: The value was “no effect”.

Question: And the “effect on MDA-MB-231 xenograft (in words)” value (MDA-MB-231 xenograft)?
Answer: The value was “no effect”.

Question: What about the “suppression of CK2α1 (in words)” value (CK2α1) of the same compound?
Answer: Its value is “significantly suppressed”.

Question: What about the “suppression of ABL (in words)” value (ABL) of the same compound?
Answer: Its value is “significantly suppressed”.

Question: And the “suppression of AKT1 (in words)” value (AKT1)?
Answer: Its value is “significantly suppressed”.

Question: What about the “share of human breast cancer cell lines against which effective” value [4] of the same compound?
Answer: Its value is “approximately 40%”.

Question: And the “mammary gland side branching (in words)” value [5]?
Answer: Its value is “dramatically reduced”.

Question: And the “activity relative to 1 against MCF-7” value [6]?
Answer: Its value is “about twice as active”.

Question: And the “activity relative to 1 against SK-BR-3” value [7]?
Answer: The value was “about twice as active”.

Question: Which “selectivity relative to TAM” value [8] does the source give for Cc1cccc2c1ccc1c3occ(C)c3c(=O)oc21 [Compound 1, Neo-tanshinlactone] here?
Answer: The value was 20 fold.
